Laboratory results as given in ChEMBL document CHEMBL1926569, “Novel (E)-1-(4-methyl-2-(alkylamino)thiazol-5-yl)-3-arylprop-2-en-1-ones as potent antimicrobial agents” (2011).
Values after ≈ are worked out from the molar mass of the structure shown.

Legend:
Staphylococcus aureus [1] = test: Antibacterial activity against Staphylococcus aureus ATCC 6538 after 24 hrs by microdilution method; assay type: functional; conditions: ATCC 6538, 24 h
Method in brief: (§1)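 Broth microdilution in 96-well plates. Bacterial suspensions were adjusted in sterile saline to 1.0 × 10⁵ CFU/ml, prepared daily and kept at 4 °C. Compound was added to LB broth with 1.0 × 10⁴ CFU per well and shaken at 160 rpm for 24 h at […] (so in the source). MIC is the lowest concentration with no visible growth under a binocular microscope. OD655 was also read. Duplicate, repeated three times.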

Bacillus cereus [2] = test: Antibacterial activity against clinical isolate of Bacillus cereus after 24 hrs by microdilution method; assay type: functional; method in brief: as §1
Micrococcus flavus [3] = test: Antibacterial activity against Micrococcus flavus ATCC 10240 after 24 hrs by microdilution method; assay type: functional; conditions: ATCC 10240, 24 h; method in brief: as §1
Listeria monocytogenes [4] = test: Antibacterial activity against Listeria monocytogenes NCTC 7973 after 24 hrs by microdilution method; assay type: functional; conditions: NCTC 7973, 24 h; method in brief: as §1
Pseudomonas aeruginosa [5] = test: Antibacterial activity against Pseudomonas aeruginosa ATCC 27853 after 24 hrs by microdilution method; assay type: functional; conditions: ATCC 27853, 24 h; method in brief: as §1
Salmonella typhimurium [6] = test: Antibacterial activity against Salmonella Typhimurium ATCC 13311 after 24 hrs by microdilution method; assay type: functional, Salmonella enterica subsp. enterica serovar Typhimurium; conditions: Salmonella enterica, ATCC 13311, 24 h; method in brief: as §1
Escherichia coli [7] = test: Antibacterial activity against Escherichia coli ATCC 35210 after 24 hrs by microdilution method; assay type: functional; conditions: ATCC 35210, 24 h; method in brief: as §1
Enterococcus faecalis [8] = test: Antibacterial activity against Enterococcus faecalis isolated from human after 24 hrs by microdilution method; assay type: functional; method in brief: as §1
Staphylococcus aureus [9] = test: Antibacterial activity against Staphylococcus aureus ATCC 6538 incubated for 24 hrs followed by serial sub-cultivation for 24 hrs by microdilution method; assay type: functional; conditions: ATCC 6538, 24 h
Method in brief: (§2)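 MBC: after the 24 h LB broth microdilution (1.0 × 10⁴ CFU per well, 160 rpm), wells were serially sub-cultured into fresh broth plates and incubated a further 24 h. MBC is the lowest concentration with no visible growth, taken as 99.5% killing of the original inoculum. Duplicate, repeated three times.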

Bacillus cereus [10] = test: Antibacterial activity against clinical isolate of Bacillus cereus incubated for 24 hrs followed by serial sub-cultivation for 24 hrs by microdilution; assay type: functional; method in brief: as §2
Micrococcus flavus [11] = test: Antibacterial activity against Micrococcus flavus ATCC 10240 incubated for 24 hrs followed by serial sub-cultivation for 24 hrs by microdilution; assay type: functional; conditions: ATCC 10240, 24 h; method in brief: as §2
Listeria monocytogenes [12] = test: Antibacterial activity against Listeria monocytogenes NCTC 7973 incubated for 24 hrs followed by serial sub-cultivation for 24 hrs by microdilution; assay type: functional; conditions: NCTC 7973, 24 h; method in brief: as §2
Pseudomonas aeruginosa [13] = test: Antibacterial activity against Pseudomonas aeruginosa ATCC 27853 incubated for 24 hrs followed by serial sub-cultivation for 24 hrs by microdilution; assay type: functional; conditions: ATCC 27853, 24 h; method in brief: as §2
Salmonella typhimurium [14] = test: Antibacterial activity against Salmonella Typhimurium ATCC 13311 incubated for 24 hrs followed by serial sub-cultivation for 24 hrs by microdilution; assay type: functional, Salmonella enterica subsp. enterica serovar Typhimurium; conditions: Salmonella enterica, ATCC 13311, 24 h; method in brief: as §2
Escherichia coli [15] = test: Antibacterial activity against Escherichia coli ATCC 35210 incubated for 24 hrs followed by serial sub-cultivation for 24 hrs by microdilution; assay type: functional; conditions: ATCC 35210, 24 h; method in brief: as §2
Enterococcus faecalis [16] = test: Antibacterial activity against Enterococcus faecalis isolated from human incubated for 24 hrs followed by serial sub-cultivation for 24 hrs by microdilution; assay type: functional; method in brief: as §2
Aspergillus ochraceus [17] = test: Antifungal activity against Aspergillus ochraceus ATCC 12066 after 72 hrs by serial dilution technique; assay type: functional; conditions: ATCC 12066, 72 h
Method in brief: (§3)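 Modified microdilution in 96-well plates. Fungi were kept on malt agar at 4 °C. Spores were washed off in sterile 0.85% saline with 0.1% Tween 80. Compounds were dissolved at 1 mg/ml in 5% DMSO with 0.1% Tween 80 and added to malt broth with inoculum. Plates were shaken at 160 rpm for 72 h at 28 °C. Duplicate, repeated three times.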

Aspergillus niger [18] = test: Antifungal activity against Aspergillus niger ATCC 6275 after 72 hrs by serial dilution technique; assay type: functional; conditions: ATCC 6275, 72 h; method in brief: as §3
Aspergillus flavus [19] = test: Antifungal activity against Aspergillus flavus ATCC 9643 after 72 hrs by serial dilution technique; assay type: functional; conditions: ATCC 9643, 72 h; method in brief: as §3
Talaromyces funiculosus [20] = test: Antifungal activity against Penicillium funiculosum ATCC 36839 after 72 hrs by serial dilution technique; assay type: functional; conditions: ATCC 36839, 72 h; method in brief: as §3
Penicillium ochrochloron [21] = test: Antifungal activity against Penicillium ochrochloron ATCC 9112 after 72 hrs by serial dilution technique; assay type: functional; conditions: ATCC 9112, 72 h; method in brief: as §3
Trichoderma viride [22] = test: Antifungal activity against Trichoderma viride IAM 5061 after 72 hrs by serial dilution technique; assay type: functional; conditions: IAM 5061, 72 h; method in brief: as §3
Candida albicans [23] = test: Antifungal activity against Candida albicans isolated from human after 72 hrs by serial dilution technique; assay type: functional; method in brief: as §3
Aspergillus ochraceus [24] = test: Antifungal activity against Aspergillus ochraceus ATCC 12066 incubated for 72 hrs followed by serial sub-cultivation for 72 hrs by serial dilution technique; assay type: functional; conditions: ATCC 12066, 72 h
Method in brief: (§4)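 MFC: material from 72 h malt broth microdilution wells was serially sub-cultured into fresh broth plates and incubated a further 72 h at 28 °C. Fungicidal concentration is taken from growth after sub-culture. Duplicate, repeated three times.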

Aspergillus fumigatus [25] = test: Antifungal activity against Aspergillus fumigatus isolated from human incubated for 72 hrs followed by serial sub-cultivation for 72 hrs by serial dilution technique; assay type: functional; method in brief: as §4
Aspergillus niger [26] = test: Antifungal activity against Aspergillus niger ATCC 6275 incubated for 72 hrs followed by serial sub-cultivation for 72 hrs by serial dilution technique; assay type: functional; conditions: ATCC 6275, 72 h; method in brief: as §4
Aspergillus flavus [27] = test: Antifungal activity against Aspergillus flavus ATCC 9643 incubated for 72 hrs followed by serial sub-cultivation for 72 hrs by serial dilution technique; assay type: functional; conditions: ATCC 9643, 72 h; method in brief: as §4
Talaromyces funiculosus [28] = test: Antifungal activity against Penicillium funiculosum ATCC 36839 incubated for 72 hrs followed by serial sub-cultivation for 72 hrs by serial dilution technique; assay type: functional; conditions: ATCC 36839, 72 h; method in brief: as §4
Penicillium ochrochloron [29] = test: Antifungal activity against Penicillium ochrochloron ATCC 9112 incubated for 72 hrs followed by serial sub-cultivation for 72 hrs by serial dilution technique; assay type: functional; conditions: ATCC 9112, 72 h; method in brief: as §4
Trichoderma viride [30] = test: Antifungal activity against Trichoderma viride IAM 5061 incubated for 72 hrs followed by serial sub-cultivation for 72 hrs by serial dilution technique; assay type: functional; conditions: IAM 5061, 72 h; method in brief: as §4
Candida albicans [31] = test: Antifungal activity against Candida albicans isolated from human incubated for 72 hrs followed by serial sub-cultivation for 72 hrs by serial dilution technique; assay type: functional; method in brief: as §4
Pseudomonas aeruginosa [32] = test: Ratio of ampicillin MIC to compound MIC for Pseudomonas aeruginosa ATCC 27853; assay type: functional
Aspergillus ochraceus [33] = test: Ratio of bifonazole to compound for Aspergillus ochraceus ATCC 12066; assay type: functional
Aspergillus niger [34] = test: Ratio of bifonazole to compound for Aspergillus niger ATCC 6275; assay type: functional
Talaromyces funiculosus [35] = test: Ratio of bifonazole to compound for Penicillium funiculosum ATCC 36839; assay type: functional
Penicillium ochrochloron [36] = test: Ratio of bifonazole to compound for Penicillium ochrochloron ATCC 9112; assay type: functional
Trichoderma viride [37] = test: Ratio of bifonazole to compound for Trichoderma viride IAM 5061; assay type: functional
Candida albicans [38] = test: Ratio of bifonazole to compound for Candida albicans isolated from human; assay type: functional
Aspergillus ochraceus [39] = test: Ratio of ketoconazole to compound for Aspergillus ochraceus ATCC 12066; assay type: functional
Aspergillus fumigatus [40] = test: Ratio of ketoconazole to compound for Aspergillus fumigatus isolated from human; assay type: functional
Penicillium ochrochloron [41] = test: Ratio of ketoconazole to compound for Penicillium ochrochloron ATCC 9112; assay type: functional
Candida albicans [42] = test: Ratio of ketoconazole to compound for Candida albicans isolated from human; assay type: functional
Aspergillus ochraceus [43] = test: Antifungal activity against Aspergillus ochraceus after 72 hrs by serial dilution technique

MIC (Staphylococcus aureus [1]): 72.5 µM (≈ 20 µg/mL)
MIC (Bacillus cereus [2]): 72.5 µM (≈ 20 µg/mL)
MIC (Micrococcus flavus [3]): 18.1 µM (≈ 5 µg/mL)
MIC (Listeria monocytogenes [4]): 90.6 µM (≈ 25 µg/mL)
MIC (Pseudomonas aeruginosa [5]): 54.3 µM (≈ 15 µg/mL)
MIC (Salmonella typhimurium [6]): 72.5 µM (≈ 20 µg/mL)
MIC (Escherichia coli [7]): 54.3 µM (≈ 15 µg/mL)
MIC (Enterococcus faecalis [8]): 54.3 µM (≈ 15 µg/mL)
MIC (Aspergillus ochraceus [17]): 36.2 µM (≈ 10 µg/mL)
MIC (Aspergillus niger [18]): 54.3 µM (≈ 15 µg/mL)
MIC (Aspergillus flavus [19]): 36.2 µM (≈ 10 µg/mL)
MIC (Talaromyces funiculosus [20]): 36.2 µM (≈ 10 µg/mL)
MIC (Penicillium ochrochloron [21]): 36.2 µM (≈ 10 µg/mL)
MIC (Trichoderma viride [22]): 36.2 µM (≈ 10 µg/mL)
MIC (Candida albicans [23]): 51.3 µM (≈ 14.2 µg/mL)
MIC (Aspergillus ochraceus [43]): 36.2 µM (≈ 10 µg/mL)
SMILES: CNc1nc(C)c(C(=O)/C=C/c2cccc(F)c2)s1
MBC (Staphylococcus aureus [9]): 90.6 µM (≈ 25 µg/mL)
MBC (Bacillus cereus [10]): 90.6 µM (≈ 25 µg/mL)
MBC (Micrococcus flavus [11]): 72.5 µM (≈ 20 µg/mL)
MBC (Listeria monocytogenes [12]): 90.6 µM (≈ 25 µg/mL)
MBC (Pseudomonas aeruginosa [13]): 72.5 µM (≈ 20 µg/mL)
MBC (Salmonella typhimurium [14]): 90.6 µM (≈ 25 µg/mL)
MBC (Escherichia coli [15]): 72.5 µM (≈ 20 µg/mL)
MBC (Enterococcus faecalis [16]): 72.5 µM (≈ 20 µg/mL)
MFC (Aspergillus ochraceus [24]): 72.5 µM (≈ 20 µg/mL)
MFC (Aspergillus fumigatus [25]): 72.5 µM (≈ 20 µg/mL)
MFC (Aspergillus niger [26]): 72.5 µM (≈ 20 µg/mL)
MFC (Aspergillus flavus [27]): 90.6 µM (≈ 25 µg/mL)
MFC (Talaromyces funiculosus [28]): 72.5 µM (≈ 20 µg/mL)
MFC (Penicillium ochrochloron [29]): 72.5 µM (≈ 20 µg/mL)
MFC (Trichoderma viride [30]): 72.5 µM (≈ 20 µg/mL)
MFC (Candida albicans [31]): 72.5 µM (≈ 20 µg/mL)
Ratio (Pseudomonas aeruginosa [32]): 10
Ratio (Aspergillus ochraceus [33]): 10
Ratio (Aspergillus niger [34]): 10
Ratio (Talaromyces funiculosus [35]): 10
Ratio (Penicillium ochrochloron [36]): 10
Ratio (Trichoderma viride [37]): 10
Ratio (Candida albicans [38]): 10
Ratio (Aspergillus ochraceus [39]): 10
Ratio (Aspergillus fumigatus [40]): 10
Ratio (Penicillium ochrochloron [41]): 10
Ratio (Candida albicans [42]): 10
